High-throughput results deposited in PubChem by several laboratories.
Many of the other results were omitted from the sample, so hits are more common in it than they were.
CHOP inh: blocks CHOP induction under ER stress; AID 2732; CHO-K1 CHOP-promoter luciferase, tunicamycin-induced, 15-18 h; inhibition, % at 10 µM; 220,000 compounds, 3.8% hits;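 active = compounds that reduced the stress-induced luciferase reporter signal by more than about 70% of percent inhibition, limit read from the data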
UPR CHOP act: activators of apoptotic arm of unfolded protein response (CHOP) | 330,000 compounds, 0.34% hits | activation, % at 10 µM | AID 449763 | CHO-CHOP luciferase reporter, UPR activation, luminescence; percent of tunicamycin response over DMSO baseline;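 active = at 10 µM dose, activation of 40% or more, normalized to positive control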
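System: CHO-CHOP luciferase reporter cell line | Buffer or medium: F12 medium containing 10% fetal bovine serum | Doses: One dose, 10 µM in 0.5% DMSO | Times: 6 h compound exposure at 37 °C after overnight seeding | Signal: Luciferase luminescence | Read-out: % activation vs tunicamycin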
TbMetRS inhib: Trypanosoma brucei MetRS inhibition | inhibition, % at 11.9 µM | AID 624268 | 360,000 compounds, 0.4% hits | purified T. brucei MetRS, ATP depletion, Kinase-Glo luminescence;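 active = inhibition above a per-plate cutoff of the control wells' mean inhibition plus 3 SD, cut at about 5.5% in these data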
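Measured by: Kinase-Glo luciferase luminescence reporting remaining unconsumed ATP. Material: purified T. brucei MetRS enzyme. Doses: 11.9 µM compound single dose, 0.9% DMSO. Medium: HEPES buffer containing pyrophosphatase, BSA, spermine, DTT. Times: 15 min preincubation, 2 h reaction, all 25 °C. Reagent: methionine, ATP and bulk E. coli tRNA.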
UPR XBP1 act: activators of adaptive arm of unfolded protein response (XBP1) | CHO-XBP1 luciferase reporter, IRE1-XBP1 UPR activation, luminescence; percent of tunicamycin response, DMSO as zero | activation, % at 20 µM | 330,000 compounds, 0.33% hits | AID 463104;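 active = versus positive control, 20 µM dose yields 30% or more activation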
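Test system: CHO-XBP1 luciferase reporter cells | Buffer or medium: Serum-containing F12 medium, 10% FBS | Schedule: 6 h compound exposure at 37 °C, 5% CO2 | Detection: Steady-Glo luciferase glow luminescence, 10 min after reagent addition | Read-out basis: Activation, % of tunicamycin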
V-ATPase pH: alters yeast V-ATPase proton transport; 350,000 compounds, 0.37% hits; S. cerevisiae, pHLuorin cytosolic pH fluorescence; response, % at 10 µM; in the data active = response mostly above about 7.3%, no sharp cut-off; inactive = mostly below about 5.4%; note: actives read high
UPR XBP1 confirm: confirmation of adaptive unfolded protein response (XBP1) activators | AID 485299 | shares compounds with UPR XBP1 act | 1,000 compounds, 63% hits | CHO-XBP1 IRE1-XBP1 luciferase reporter, luminescence | activation, % at 20 µM;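 active = reporter signal at least 30% of the positive control's activation in two or more of four replicate wells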
Large screens that a line does not name were inactive (follow-up assays come after a bar, where shown).

O=c1[nH]c(CSc2ncnc3sc(-c4ccccc4)cc23)nc2ccccc12	UPR XBP1 act 87 | UPR XBP1 confirm 142
COc1ccc(-c2sc3cc4c(cc3c2C#CC2(N)CCCCC2)OCO4)cc1	UPR XBP1 act 34 (no result: CHOP inh) | UPR XBP1 confirm inactive
O=C(NC(C(=O)N/N=C/c1ccccn1)c1n[nH]c(=O)c2ccccc12)c1ccccc1 (stereo not drawn)	none
CCCCC1=CC2=C(c3ccco3)C(=O)C(C)(OC(=O)c3ccc(OC)cc3)C(=O)C2=CN1CCCCO (stereo not drawn)	none
N#Cc1ccc(-c2ccc(Cl)cc2)nc1SCC(=O)c1cccc(Cl)c1	UPR XBP1 act 122 | UPR XBP1 confirm 369
Cc1cccc2sc(NC(=O)C3CSC4(C)CCC(=O)N34)nc12 (stereo not drawn)	UPR XBP1 act 31 (no result: CHOP inh) | UPR XBP1 confirm inactive
Cc1ccc(C)c(N2CCN(C(=O)c3cc(S(=O)(=O)N4CCOCC4)ccc3F)CC2)c1	UPR XBP1 act 33 | UPR XBP1 confirm inactive
CC(=O)Nc1ccc(S(=O)(=O)c2cc(O)ccc2O)cc1	none (no result: CHOP inh)
Cc1ccc2nc(NC(=O)CNS(=O)(=O)c3ccc(Br)s3)sc2c1	none
Cc1ccc(-n2c(C)nnc2SCC(=O)N(C)c2c(N)n(Cc3ccccc3)c(=O)[nH]c2=O)cc1	none (no result: CHOP inh)
COc1ccc(CNc2nc(-c3ccccc3)nn2C(=O)c2ccc([N+](=O)[O-])cc2)cc1	UPR XBP1 act 33 | UPR XBP1 confirm inactive
COCCCn1c(=NC(=O)c2ccccc2)c(C#N)cc2c(=O)n3cccc(C)c3nc21	UPR XBP1 act 43 | UPR XBP1 confirm inactive
COc1ccc(C(=O)Oc2cccnc2)cc1OC	none
COc1cccc(C(=O)Oc2cc3c4c(c2)C(C)=CC(C)(C)N4C(=O)C3=O)c1	UPR XBP1 act 50 | UPR XBP1 confirm 253
COc1cccc2cc(C(=O)Nc3cc(C)cc(C)c3)/c(=N/NS(=O)(=O)c3ccccc3)oc12	UPR XBP1 act 240 (no result: CHOP inh) | UPR XBP1 confirm inactive
CC(NC(=S)N1CCN(c2ccccc2)CC1)c1ccccc1 (stereo not drawn)	none
COCCn1c(SCC(=O)N2CCCC2=O)nnc1-c1ccncc1	none (no result: CHOP inh, UPR CHOP act, UPR XBP1 act)
O=C1CCCC2=C1C(c1ccc(Br)cc1)c1c([nH]c(=S)[nH]c1=O)N2 (stereo not drawn)	none
COc1ccc(NC(=O)CSc2nnnn2C2CC2)cc1S(=O)(=O)N1CCOCC1	none (no result: CHOP inh)
Nc1nnc(SCc2ccc(F)cc2)s1	none
COCc1nc(-c2ccc(-c3ccc(OC)cc3)nc2OC)no1	none
COc1cc(/C=N/NC(=O)NC23CC4CC(CC(C4)C2)C3)ccc1OCC(N)=O	UPR XBP1 act 38 (no result: CHOP inh) | UPR XBP1 confirm inactive
CCc1ccc(OCCNc2cc(N3CCNC(C)C3)ccc2[N+](=O)[O-])cc1 (stereo not drawn)	UPR XBP1 act 56 (no result: CHOP inh) | UPR XBP1 confirm 68
CCc1ccc(N2CCN(C(=O)N3CCOCC3)CC2)cc1	none
O=[N+]([O-])c1ccc(-c2ccc(/C=N/Nc3nc(NCc4ccccc4)nc(N4CCOCC4)n3)o2)cc1	UPR XBP1 act 47 | UPR XBP1 confirm inactive
O=C(CSc1ccc(Cl)cc1)Nc1cccc(-c2nnc(-c3ccco3)o2)c1	none
COc1ccc(CCN2CCCn3c2nc2c3c(=O)n(CC(N)=O)c(=O)n2C)cc1OC	none (no result: CHOP inh)
NS(=O)(=O)c1ccc(N/N=C/c2cn(-c3ccccc3)nc2-c2cccs2)c([N+](=O)[O-])c1	UPR XBP1 act 57 | UPR XBP1 confirm 62
Nc1cc(Cl)ccc1Oc1ccccc1	none
COc1ccccc1-c1sc2cc3c(cc2c1-c1ccc(OCCN2CCCCC2)cc1)OCO3	UPR XBP1 act 35 (no result: CHOP inh) | UPR XBP1 confirm 36
CCOC(=O)C1CCCN(C(=S)Nc2cccc(Cl)c2C)C1 (stereo not drawn)	none
CCOc1ccc(NC(=S)NC(=O)/C=C/c2ccc(C)cc2)c([N+](=O)[O-])c1	UPR XBP1 act 213 | UPR XBP1 confirm 144
COc1ccc(C)cc1NC(=O)c1cc2c(=O)n3ccccc3nc2n1C	none
